# This is a sample that favours compounds with a hit; in the whole collection about 3.5% have one here.
# MEKK2mut PB1 HTS = MEK5 binding signal on mutant MEKK2 PB1, primary screen, biochemical, multiplex bead flow cytometry, Alexa488-MEK5; Alexa488-MEK5 binding to MEKK2 mutant; percent response, % at 10 µM; 290,000 compounds, 0.35% hits; in the data active means percent response above about 24%, passing the limit was not always enough
# MEKK3 PB1 HTS = modulators of MEKK3-MEK5 PB1 binding, primary screen, biochemical, wildtype MEKK3, multiplex bead flow cytometry, Alexa488-MEK5; Mitogen-activated protein kinase kinase kinase 3 (Homo sapiens), Q99759; bead-based flow cytometry, Alexa488-MEK5 binding to MEKK3; actives lie on both sides; 0 = blocked by unlabeled MEK5, 100 = vehicle; binding response (% of control), % at 10 µM; 290,000 compounds, 1.4% hits; AID 1529, 2009;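 active means binding response more than 3 SD above or below the average of its plate-row segment, actives on both sides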;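 further: Alexa488 bead fluorescence after subtracting the streptavidin-only scavenger bead signal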
# ABCG2 block = ABCG2 efflux pump inhibitors, primary screen, multiplex with ABCB1, IgMXP3 cells, flow cytometry; Broad substrate specificity ATP-binding cassette transporter ABCG2 (Homo sapiens), Q9UNQ0; JC-1 efflux; inhibition, % at 6.6 µM; 190,000 compounds, 0.1% hits;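 active means inhibition above 80%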
#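 Assay system – ABCG2 IgMXP3 and barcoded ABCB1 CCRF-Adr cell mix · Input – 3 million cells/mL in well · Reagent – JC-1 fluorescent substrate · Compound – single test compound dose, 6.6 µM final · Timing – 10 min exposure at 25 °C with rotation, no wash · Detection – flow cytometry of retained JC-1 fluorescence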
# ABCB1 block = ABCB1 efflux pump inhibitors, primary screen, cell-based, multiplex, flow cytometry, ABCG2 counter-screen | 190,000 compounds, 0.067% hits | inhibition, % at 6.6 µM | CCRF-Adr cells, JC-1 efflux | ATP-dependent translocase ABCB1 (Homo sapiens), P08183; in the data active means inhibition above about 40%;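 further: higher value means more JC-1 retained so stronger ABCB1 efflux block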
# MEKK2 WT-MEK5 = modulators of MEK5 binding to wildtype MEKK2, primary screen, biochemical, multiplex bead flow cytometry, Alexa488-MEK5. AID 1531, 2009. Mitogen-activated protein kinase kinase kinase 2 (Homo sapiens), Q9Y2U5. binding response (% of control), % at 10 µM. 290,000 compounds, 1.1% hits. Alexa488-MEK5 binding to MEKK2 WT; actives lie on both sides; in the data active means binding response below about 67% or above about 130%
# WT yeast gro inh = growth inhibition of WT strain, primary screen, mitochondrial fusion inhibitor project, WT and mutant strains, chemical genetic | inhibition, % at 10 µM | AID 1362, 2008 | mitochondrial fusion phenotypic screen | 190,000 compounds, 2.1% hits; in the data active means inhibition above about 58%; tested in S. cerevisiae
# A number is an active result; n = inactive; x = not tested or not shown; [ ] = remark or other dose.
SMILES,MEKK2mut PB1 HTS,MEKK3 PB1 HTS,ABCG2 block,ABCB1 block,MEKK2 WT-MEK5,WT yeast gro inh
COc1ccc(C)cc1NC(=O)CCC(=O)Nc1ccc2nc(N3CCN(C)CC3)cc(C)c2c1,x,x,n,n,x,n
C/C(=C\C(=S)Nc1ccccc1)Nc1ccc2ccccc2c1,n,n,n,n,n,61.6
CCN(Cc1ccccc1)C(c1cccs1)c1nnnn1C1CCCCC1 (configuration not stated),n,n,n,n,n,75
COc1c(C(=O)Nc2ccc(Cc3ccncc3)cc2)ccc2ccccc12,n,n,n,n,n,68
CC1CCN(C(=O)CCc2ccc(Oc3cc([N+](=O)[O-])cc([N+](=O)[O-])c3)cc2)CC1,n,n,n,n,n,65
O=C(CSc1nnc2n1CCCN2C(=S)Nc1ccc(Cl)cc1)c1ccccc1,n,n,n,n,n,65.3
COCCNC(=S)NCCc1ccc(Cl)cc1Cl,n,n,n,n,n,70
Cc1nn(-c2ccccc2)c(Cl)c1C(=O)OC(C)C(=O)NC(=O)NC1CCCCC1 (configuration not stated),n,n,n,n,n,69
O=C(CCNC(=O)c1ccccc1)N=Nc1c(O)[nH]c2ccccc12,94.0,n,n,n,n,n
Nc1nc(SCc2ccc(Cl)cc2Cl)n[nH]1,n,n,n,n,n,n
CCOc1ccc(C(C)C)cc1S(=O)(=O)n1ccnc1C,n,n,n,n,n,n
CC(C)OC(=O)c1c(-c2ccc(C(C)C)cc2)csc1NC(=O)C1CCCO1 (configuration not stated),n,n,n,n,n,70
COc1cc(-c2nc(CN(C)C(C)c3ccncn3)c(C)o2)ccc1F (configuration not stated),n,n,n,n,n,n
COc1ccccc1C(=O)NC(=O)CSc1nnc(C)s1,n,n,x,x,n,x
Cc1ccc(S(=O)(=O)N(C)C)cc1NC(=O)CCCNC(=O)c1ccc(Cl)cc1,n,n,x,x,n,x
COc1cc(NC(=O)CN2CCN(CC(=O)Nc3ccccc3OC)CC2)cc(OC)c1,n,n,x,x,n,x
CCCCN(CC)S(=O)(=O)c1ccc(C(=O)N(CCCN(C)C)c2nc3cc(C)cc(C)c3s2)cc1,n,145,n,n,162,96
O=[N+]([O-])c1cc(C(F)(F)F)ccc1NCCc1c[nH]c2ccc(O)cc12,n,n,n,n,n,79
CCC(C)(C)NC(=O)C(c1ccc(C)cc1)N(Cc1ccco1)C(=O)CCC(=O)Nc1nccs1 (configuration not stated),n,n,n,n,n,n
CN1CCN(S(=O)(=O)c2cc([N+](=O)[O-])ccc2N/N=C/c2ccc(Cl)cc2)CC1,n,n,n,n,n,n
Nc1ccccc1C(=O)NCC1(c2ccccc2)CCCC1,n,n,x,x,n,x
CN(C)CCCN(C(=O)c1ccc(S(=O)(=O)N2CCc3ccccc32)cc1)c1nc2c(Cl)cccc2s1,58,n,x,x,257,x
Cn1c(C(=O)N2CCc3ccccc3C2)cc2oc3ccccc3c21,n,n,n,n,n,66
O=C1C2CCCN2c2ccc(S(=O)(=O)N3CCOCC3)cc2N1Cc1ccccc1F (configuration not stated),n,n,n,n,n,n
CCc1nc(N2CCC(C)CC2)c2oc3ccccc3c2n1,n,n,n,n,n,73
CN(Cc1ccccc1)c1nc(CN2CCOCC2)nc2scc(-c3ccccc3)c12,n,n,n,n,n,69
COCc1ccc(CN2CCC(C(=O)Nc3cccc(-c4cscn4)c3)CC2)o1,n,n,x,x,n,x
Cc1ccc(Nc2cc(C)nn2-c2nc(C)cc(C)n2)cc1,n,n,n,n,n,75
c1ccc(N(c2ccccc2)c2nc(-n3ccnc3)nc(-n3ccnc3)n2)cc1,n,n,n,n,n,98.1
CCCCCC(=O)Nc1cc(N(C)C)nc2ccccc12,n,n,n,n,n,64

# Screening results (PubChem)
